Source: PubChem (several laboratories)
Hits are enriched below; roughly 4% of the tested compounds scored in any of these assays.
CHO parental Ca: signal in parental CHO cells, OX1R antagonist counter-screen; actives 0.63% (n = 330,000); parental CHO-K1, ATP-induced calcium, Fluo-8 fluorescence; inhibition, % at 5.6 µM;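 active = inhibition above that plate's mean sample inhibition plus 3 SD, cut at about 26% in these data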
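Test system: parental CHO cells; detection: calcium-sensitive Fluo-8 fluorescence; evaluation: percent inhibition of calcium signal; also added: ATP as calcium-mobilizing challenge; repeats: one well per compound; control set: ATP-challenged DMSO wells low, unchallenged DMSO wells high; compound: single nominal dose of 5.6 µM per compound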
TAAR1 antag: antagonists of human TAAR1; Q96RJ0; CHO RD-HGA16 TAAR1, Fluo-8 calcium fluorescence, antagonist; inhibition, % at 3 µM; actives 1.5% (n = 360,000); AID 624466;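 active = inhibition above a per-plate cutoff, the mean inhibition of test compounds on that plate plus 3 SD, cut at about 49% in these data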
Target sequence (Q96RJ0 whole entry, looked up): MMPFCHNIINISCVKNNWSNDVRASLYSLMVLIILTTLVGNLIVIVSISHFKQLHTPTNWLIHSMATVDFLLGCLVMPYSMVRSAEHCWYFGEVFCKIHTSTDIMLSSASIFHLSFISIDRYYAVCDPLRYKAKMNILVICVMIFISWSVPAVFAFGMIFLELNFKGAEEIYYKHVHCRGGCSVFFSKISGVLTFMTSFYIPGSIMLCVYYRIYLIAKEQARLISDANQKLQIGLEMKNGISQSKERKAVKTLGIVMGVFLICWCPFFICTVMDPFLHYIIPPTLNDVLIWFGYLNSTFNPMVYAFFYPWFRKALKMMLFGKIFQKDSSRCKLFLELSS
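Test system – hTAAR1-expressing CHO RD-HGA16 cells, Gα16-coupled · Reagent – β-PEA at EC80 concentration, post-compound challenge · Compound dosing – 3 µM, single point · Timing – 140 s kinetic read after compound, 140 s after agonist · Detection – Fluo-8 intracellular calcium dye fluorescence, real-time kinetic reads · Control set – DMSO and EC80 PEA controls · Repeats – n of 1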
OX1R antag-1: antagonists of human orexin 1 receptor (OX1R). O43613. OX1R-expressing cells, FRET antagonist read-out. inhibition, % at 6.6 µM. actives 1.8% (n = 330,000); in the data active = inhibition mostly above about 38%, no sharp cut-off; inactive = mostly below about 40%
Target sequence (O43613 whole entry, looked up): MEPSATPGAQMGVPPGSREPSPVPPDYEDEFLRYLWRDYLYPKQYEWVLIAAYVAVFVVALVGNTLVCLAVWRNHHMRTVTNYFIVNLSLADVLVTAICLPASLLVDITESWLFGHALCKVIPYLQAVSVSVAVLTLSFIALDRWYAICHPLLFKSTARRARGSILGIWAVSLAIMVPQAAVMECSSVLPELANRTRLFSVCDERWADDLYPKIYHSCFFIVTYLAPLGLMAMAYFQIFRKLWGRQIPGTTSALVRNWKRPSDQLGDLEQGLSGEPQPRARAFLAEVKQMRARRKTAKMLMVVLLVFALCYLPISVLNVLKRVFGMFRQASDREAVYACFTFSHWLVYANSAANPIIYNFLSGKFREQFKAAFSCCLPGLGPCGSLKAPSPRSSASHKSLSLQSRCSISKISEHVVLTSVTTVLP
NTR1 agonist: agonists of human neurotensin receptor NTR1; P30989; NTR1-U2OS beta-arrestin-GFP spot imaging, agonist mode; activation, % at 20 µM; actives 0.17% (n = 330,000); AID 493036;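 active = activation at or above 40% of the spot to cytoplasm intensity ratio, with at least 20 cells analyzed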
TAAR1 ag: agonists of human TAAR1 | Q96RJ0 | CHO RD-HGA16 TAAR1, Fluo-8 calcium fluorescence; vehicle wells 0%, saturating PEA agonist 100% | activation, % at 3 µM | actives 0.99% (n = 360,000) | AID 624467;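 active = activation above the mean activation of all test compounds in the run plus 3 SD, cut at about 38% in these data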
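Test system: RD-HGA16 (CHO) cells co-expressing Gα16 and hTAAR1 / Benchmarks: DMSO vehicle as 0%, PEA at EC100 as 100% / Repeats: no replicates (n 1) / Measure: % activation from peak over basal fluorescence ratio, DMSO-to-PEA scaled / Timing: 17-24 h plating, Fluo-8 75 min 37 °C, 30 min RT / Technique: kinetic Fluo-8 calcium fluorescence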
OX1R antag-2: human HCRTR1 antagonism. O43613. CHO/OX1R cells, Fluo-8 calcium fluorescence, orexin A. inhibition, % at 5 µM. actives 0.43% (n = 330,000). AID 434989;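 active = inhibition above its plate's threshold, mean inhibition of all tested compounds on the plate plus 3 SD, cut at about 37% in these data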
OX1R HTRF confirm: confirmation of human orexin 1 receptor antagonists, HTRF format; shares compounds with OX1R antag-1; OX1R-expressing cells, HTRF antagonist assay; inhibition, % at 6.6 µM; actives 49% (n = 1,800); AID 492964; in the data active = inhibition above about 55%;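 note: CHO cells expressing OX1R stimulated with orexin A at about EC80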
CHO-K1 HTRF: counter-screen: parental CHO-K1 HTRF response; shares compounds with OX1R antag-1; parental CHO-K1 cells, HTRF counterscreen; inhibition, % at 6.6 µM; actives 48% (n = 1,800); in the data active = inhibition above about 17%
Of the large screens only hits and unclear results are named; the others gave an inactive call (follow-up assays come after a bar, where shown).

O=C(OCc1cn([C@H]2CN(CC3CCCCC3)[C@@H](c3ccccc3)C[C@@H]2O)nn1)c1ccccc1	none (no result: CHO parental Ca, OX1R antag-1, NTR1 agonist, OX1R antag-2)
O=C(NNc1ccc([N+](=O)[O-])cc1)Nc1ccccc1	none
CN1C(=O)/C(=C2\SC(=S)N(C(CCC(=O)O)C(=O)O)C2=O)c2ccccc21 (stereo not drawn)	OX1R antag-1 142 | OX1R HTRF confirm 57 | CHO-K1 HTRF 102
C=CCn1c(=N)c(C#N)cc2c(=O)n3ccccc3nc21	OX1R antag-1 101.9 | OX1R HTRF confirm 54.7 | CHO-K1 HTRF 77.7
C=CCn1c(=N)c(C(=O)NCCCOC)cc2c(=O)n3ccccc3nc21	OX1R antag-1 136.8 | OX1R HTRF confirm 56.0 | CHO-K1 HTRF 83.4
CCOC(=O)c1nnn(-c2ccc([N+](=O)[O-])cc2)c1C	OX1R antag-1 111.0 | OX1R HTRF confirm inactive | CHO-K1 HTRF 54.4
O=C1CCCC(O)=C1N=Nc1ccc(C(=O)O)cc1	OX1R antag-1 86.3 | OX1R HTRF confirm 72.2 | CHO-K1 HTRF 63.7
O=S(c1cc(Cl)cc(Cl)c1O)c1cc(Cl)cc(Cl)c1O	none (no result: CHO parental Ca, OX1R antag-1, NTR1 agonist, OX1R antag-2)
COC(=O)c1c(NC(=O)c2ccccc2)sc(C(N)=O)c1C	OX1R antag-1 94.9 | OX1R HTRF confirm inactive | CHO-K1 HTRF inactive
CN(C[C@H](Cc1ccccc1)N(C[C@H](c1ccccc1)N(CCc1ccccc1)N=O)N=O)N=O	none
CCNc1nc(OCCNS(=O)(=O)c2cc(C)ccc2C)nc(N(C)C)n1	none
CCOC(=O)c1csc(-c2ccc([N+](=O)[O-])cc2)n1	OX1R antag-1 104.2 | OX1R HTRF confirm inactive | CHO-K1 HTRF 43.6
Cc1nc2scc(-c3ccccc3)c2c(=O)n1N	none
N#C/C(=N\Nc1ccc(S(=O)(=O)N2CCc3ccccc32)cc1)C(N)=S	OX1R antag-1 106 | OX1R HTRF confirm inactive | CHO-K1 HTRF 21
Cc1ccc(CNC(=O)C2CCCN2S(=O)(=O)c2ccc(Cl)cc2)cc1 (stereo not drawn)	none
CCCCc1c(-c2ccccc2OC)ncn1Cc1cccc(OC)c1	none (no result: CHO parental Ca, OX1R antag-1, NTR1 agonist, OX1R antag-2)
CCC(C)(C)C1CCC2(CC1)NC(=O)N(CC(=O)NC(C)CCc1ccccc1)C2=O (stereo not drawn)	none (no result: CHO parental Ca, OX1R antag-1, OX1R antag-2)
COC(=O)[C@H](C)N(Cc1ccc(Cl)c(Cl)c1)S(=O)(=O)CCN1CCN(c2ccccc2)CC1	none
COc1ccc(NC(=O)Nc2ccc3c(c2)C(=O)N([C@H](C)CO)C[C@H](C)[C@H](CN(C)C)OCCCC[C@@H](C)O3)cc1	none (no result: CHO parental Ca, OX1R antag-1, NTR1 agonist, OX1R antag-2)
O=C(Nc1cccc(Cl)c1)N(Cc1nc2ccccc2c(=O)[nH]1)C1CCCC1	none
Cc1nonc1C(=O)N/N=C/c1ccc([N+](=O)[O-])o1	OX1R antag-1 144.0 | OX1R HTRF confirm inactive | CHO-K1 HTRF 80.8
COc1cccc(OC)c1C(=O)Nc1ccc2c3c(cccc13)CC2	none
O=C(NNc1c2ccccc2nc2ccccc12)c1ccccc1Cl	OX1R antag-1 82.8 | OX1R HTRF confirm inactive | CHO-K1 HTRF inactive
COc1ccc(N(C)C(=O)CCS(=O)(=O)c2cccc3nonc23)cc1	OX1R antag-1 117 | OX1R HTRF confirm inactive | CHO-K1 HTRF 49
O=C(NNc1ccccc1)NC(Cc1ccccc1)C(=O)O (stereo not drawn)	none (no result: CHO parental Ca, OX1R antag-1, NTR1 agonist, OX1R antag-2)
CCOC(=O)c1cc2c(=O)n3ccccc3nc2n(Cc2ccco2)c1=NC(=O)c1ccc(OC)cc1	none
Cc1nnc(N/N=C/c2cc(C)n(-c3ccc(F)cc3)c2C)n1N	OX1R antag-1 91.6 | OX1R HTRF confirm inactive | CHO-K1 HTRF inactive
O=S(=O)(c1cccc2nsnc12)N1CCOCC1	OX1R antag-1 92 | OX1R HTRF confirm inactive | CHO-K1 HTRF 38
COc1ccc([C@@H]2CC=C(C(=O)O)[C@H](c3cccc(Cl)c3)N2S(=O)(=O)c2ccc(C)cc2)cc1OC	OX1R antag-1 77 | OX1R HTRF confirm 84 | CHO-K1 HTRF inactive
Fc1ccc(NC(=S)Nc2cccnc2)c(Cl)c1	OX1R antag-1 98 | OX1R HTRF confirm inactive | CHO-K1 HTRF inactive
O=C(CN1CCN(c2ccccn2)CC1)Nc1ccccc1	none
C=CCn1c(=O)c(C#N)cc2c(=O)n3ccccc3nc21	OX1R antag-1 136.9 | OX1R HTRF confirm inactive | CHO-K1 HTRF 33.9
Cc1ccc(S(=O)(=O)NCCOc2nc(N(C)C)nc(N(C)C)n2)cc1	OX1R antag-1 90 | OX1R HTRF confirm 64 | CHO-K1 HTRF inactive
O=C1CCCC(O)=C1N=Nc1c(Cl)cc(C(F)(F)F)cc1Cl	none
Cc1cc(N2CCN(C(=O)OC(C)(C)C)C[C@@H]2C)ccc1N1C[C@@H](C)O[C@@H](C)C1	none (no result: CHO parental Ca, OX1R antag-1, NTR1 agonist, OX1R antag-2)
CCCCC(=O)N/N=C/c1ccc(-c2ccc([N+](=O)[O-])cc2)o1	OX1R antag-1 102.5 | OX1R HTRF confirm inactive | CHO-K1 HTRF inactive
COc1ccc(/C=N/NC(=O)c2cc3cc(OC)c(OC)cc3[nH]2)cc1	none
CCOC(=O)c1ccc(Nc2nc(-c3cccnc3)nc3ccccc23)cc1	TAAR1 antag 55.6, OX1R antag-1 78.3 | OX1R HTRF confirm inactive | CHO-K1 HTRF inactive
C/[N+]([O-])=C1\Cc2ccccc2C1=O	OX1R antag-1 104.7 | OX1R HTRF confirm inactive | CHO-K1 HTRF 62.7
Cc1cc(-n2c(=O)c(C#N)cc3c(=O)n4ccccc4nc32)no1	OX1R antag-1 127.9 | OX1R HTRF confirm inactive | CHO-K1 HTRF 74.9
O=C(N/N=C/c1ccc([N+](=O)[O-])o1)C1CC1	OX1R antag-1 126.9 | OX1R HTRF confirm 58.0 | CHO-K1 HTRF 75.0
O=c1[nH]cnc2nc(-c3ccccc3)c(-c3ccccc3)nc12	OX1R antag-1 129 | OX1R HTRF confirm inactive | CHO-K1 HTRF 23
Cn1cnc([N+](=O)[O-])c1Oc1cccc2ccccc12	OX1R antag-1 85.0 | OX1R HTRF confirm inactive | CHO-K1 HTRF inactive
Cc1cc(CN(C)C(=O)C2CCC(=O)N(CCc3cccc(F)c3)C2)on1 (stereo not drawn)	none
CCC1=Nc2ccccc2-c2nnc(SC)nc2O1	OX1R antag-1 197 | OX1R HTRF confirm 68 | CHO-K1 HTRF 95
CN1C(=CC=C2C=C(I)C(=O)C(I)=C2)C(C)(C)c2ccccc21	none (no result: CHO parental Ca, OX1R antag-1, NTR1 agonist, OX1R antag-2)
CCOC(=O)COc1ccc2cc(C(=O)OCC)c(=O)oc2c1	OX1R antag-1 110 | OX1R HTRF confirm inactive | CHO-K1 HTRF 38
O=C(NCCO)c1ccc2nc(-c3ccco3)c(-c3ccco3)nc2c1	OX1R antag-1 109 | OX1R HTRF confirm inactive | CHO-K1 HTRF 58
COc1cc(/C=C2\SC(=S)N(NC(=O)c3cccnc3)C2=O)ccc1O	none
CN(C)c1ccc(CNCc2cccnc2)cc1	none
COc1ccc(OC)c(-c2csc(NC(=O)C3COc4ccccc4O3)n2)c1 (stereo not drawn)	none
